From paper PMC6420060 (ACS applied materials & interfaces, 2018)

Tests used:
Assay type in all cases: physicochemical
[1] = Permeation into trapped giant unilamellar vesicles measured by FCS; conditions: 20 nM; for permeation into individual GUVs: 20% POPS
Method in brief: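 POPC/POPS (4:1) GUVs, sucrose inside and glucose outside, ± 10 μM Ru complex for about 45 min. Held in BSA-coated microfluidic hydrodynamic traps with valves pressurised to 2 bar. 20 nM calcein in hosting buffer flushed in, valves reopened, static or under flow. After 30 min, FCS used a 488 nm laser at 60 μW. Curves fitted with a triplet term and corrected for buffer background. Permeation taken as N inside versus outside per vesicle.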

[2] = ζ-Potential of GUVs after incubation with Ru; conditions: GUVs containing 1 M sucrose measured in 1 M glucose, Zetasizer Nano ZSP
[3] = GUV size after incorporation of Ru; conditions: all samples pooled
Method in brief: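 GUVs (POPC:POPS 4:1) made by emulsion transfer: 1 M sucrose/140 mM KCl/10 mM HEPES pH 7.4 inside, 1 M glucose/140 mM NaCl/10 mM HEPES outside. Incubated with 10 μM (final) Ru complex, typically 45 min, ± 200 μM (final) potassium ferricyanide. Imaged under a 60× water-immersion objective. Diameter taken at the z-plane of largest size, averaged over x and y. All vesicles pooled into histograms.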

Compound | permeation into individual GUVs ([1]; with Ru(C17)2^2+, sub-20 μm vesicle diameters) | permeation into individual GUVs under flow ([1]; without Ru(C17)2^2+, nominal flow rates of 2, 5, 8, and 11 μL/min, larger vesicles (above 20 μm)) | permeation into individual GUVs ([1]; without Ru(C17)2^2+, vesicle diameter 20 μm) | permeation into individual GUVs ([1]; without Ru(C17)2^2+, vesicle diameter down to 10 μm) [%] | ζ-potential of GUVs after incubation with Ru(C17)2^2+ ([2]; start of the period, pure GUVs with 20% POPS −90.8 ± 3.3 mV) [mV] | ζ-potential of GUVs after incubation with Ru(C17)2^2+ ([2]; up to 9 h after incubation) [mV] | vesicle diameter with Ru(C17)2^2+ and addition of potassium ferricyanide [3] [µm] | vesicle diameter upon incorporation of Ru(C17)2^2+ ([3]; 23.0 ± 6.6 without Ru(C17)2^2+) [nm]
O=C(O)CN(CC(=O)O)Cc1cc2c(cc1O)Oc1cc(O)c(CN(CC(=O)O)CC(=O)O)cc1C21OC(=O)c2ccccc21 [calcein] | below 30% | below 10% | below 10% | 60 |  |  |  | 
dihepta-decylated tris(bipyridine)ruthenium(II) complex [Ru(C17)2^2+] |  |  |  |  | −11.7 ± 4.8 | −18.5 ± 2.6 | 15.8 ± 3.8 | 17.9 ± 4.8
